Lmaj promast – Leishmania major promastigote growth inhibition; Leishmania major promastigotes, resazurin fluorescence viability; inhibition, % at 10 µM; 200,000 tested, 9% active; in the data active = inhibition above about 50%;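 also: promastigotes grown with compound for 44 hours at 28 °C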
MT stabilize HCS – microtubule stabilization, imaging screen. HeLa tubulin immunostaining HCS, 24 h; share of cells brighter than vehicle mean+2SD. % tubulin-high responders, % at 10 µM. 200,000 tested, 0.83% active. AID 2205;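 active = plate Z-score above 3 for both tubulin-high and condensed-nucleus cell shares, with cell loss under 80%, at 10 µM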;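 also: anti alpha tubulin signal scored within the nucleus-defined area of each cell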
b-catenin transl – alters nuclear translocation of beta-catenin in HeLa cells; immunofluorescence imaging; nuclear translocation activity, % at 5 µM; 190,000 tested, 0.3% active; AID 1665;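 active = nuclear translocation activity above 50% at 5 µM, with a well cell count of 50 or more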;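 also: per-cell ratio of nuclear to cytoplasmic median beta-catenin stain intensity; plate controls were DMSO negative control for no effect and GSK-3 inhibitor IX positive control for full effect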
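System: Human HeLa cells, endogenous beta-catenin | Compound dosing: 5 µM primary, 0.02–20 µM confirmation | Timing: 24 h compound exposure at 37°C, 5% CO2 | Measured by: Fluorescence imaging of beta-catenin antibody stain plus DAPI | Read-out basis: % activation of per-cell nuclear versus cytoplasmic median beta-catenin signal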
Dynein transport – blocks dynein driven cargo transport along microtubules | AID 1381 | 220,000 tested, 0.47% active | 3617.4 mouse cells, GR-EGFP nuclear translocation imaging; test concentration mostly 20 µM; stimulated with dexamethasone, 1 µM; active compounds read low | z-score, hits read low;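 active = plate z-score of nuclear minus cytoplasmic receptor signal below a set negative limit, without overly bright fluorescence or cell loss, cut at about -3.5 in these data, passing the limit was not always enough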;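 also: z-score of nuclear minus cytoplasmic ring GR-EGFP intensity difference per well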
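Schedule: 48 h induction, then 1 h compound, then 30 min agonist, 37 °C. Buffer or medium: tetracycline-free induction medium containing charcoal-stripped FBS. Reagent: 1.0 µM final dexamethasone stimulus. Evaluation: nuclear versus cytoplasmic GR-EGFP signal, averaged per well. Signal: high-content fluorescence imaging after fixation.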
CHOP inh – blocks CHOP induction under ER stress. CHO-K1 CHOP-promoter luciferase, tunicamycin-induced, 15-18 h. inhibition, % at 10 µM. 220,000 tested, 3.8% active;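 active = compounds that reduced the stress-induced luciferase reporter signal by more than about 70% of percent inhibition, limit read from the data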;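 also: 0% = tunicamycin plus vehicle and 100% = wells without tunicamycin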
Autophagy HCS – alters autophagy in cells. MEF GFP-LC3 puncta imaging; test concentration mostly 10 µM. calls only at 10 µM (by protocol). 190,000 tested, 0.98% active;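 active = percentage of spot-positive cells more than 3 SD above its plate mean, without a fluorescence outlier flag or 80% toxicity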;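 also: spot-positive cell cutoff set from DMSO-treated cells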
Numbers without * were called inactive; i = inactive; . = not tested or not shown; + = active, no number. This is a sample that favours compounds with a hit; in the whole collection about 12% have one here.

SMILES	Lmaj promast	MT stabilize HCS	b-catenin transl	Dynein transport	CHOP inh	Autophagy HCS
Cc1ccc(SCC(=O)NC(=O)Nc2ccc3c(c2)OCCO3)c(C)c1	-1	3	1	3.2	46	i
Cc1cccc2sc(NC(=O)c3cc(S(=O)(=O)N(C)C)ccc3N3CCCC3)nc12	52*	3	1	-0.23	43	i
Cc1cccc(C)c1NC(=S)NC(C)(C)CO	.	.	0	1	4	.
O=C(/C=C/c1ccc(Br)cc1)Nc1ccc(S(=O)(=O)Nc2ncccn2)cc1	52*	2	1	0.82	17	i
O=C(Nc1nc(-c2ccccn2)cs1)C1COc2ccccc2O1 (centres undefined)	77*	4	2	0.012	1	i
Cc1ccc(CNC(=O)CCC2CCCN(Cc3cccc4cccnc34)C2)o1 (centres undefined)	5	3	0	-0.58	10	i
COc1ccc2nc(NC(=O)C(NS(=O)(=O)c3cccc4nsnc34)C(C)C)sc2c1 (centres undefined)	22	2	.	0.35	40	i
COC(=O)C(O)(CC(=O)Nc1ccccc1OC)C(F)(F)F (centres undefined)	-5	3	2	-0.01	10	i
O=C(NCC1CCCO1)C1c2ccccc2C(=O)N1C1CCCCCC1 (centres undefined)	-4	3	0	-0.47	11	i
O=C(CCCN1C(=O)c2cccc3cccc(c23)C1=O)N1CCN(c2ccccc2O)CC1	70*	3	0	0.29	41	i
Cc1ccc(N2C(=O)c3ccc(C(=O)N4CCOCC4)cc3C2=O)cc1C	-2	2	.	0.84	3	i
Cc1ccc(Oc2ncccc2C(=O)NC2CCSC2=O)cc1 (centres undefined)	2	3	-2	0.47	-4	i
Nc1c(C(O)(C(F)(F)F)C(F)(F)F)ccc2ccccc12	100*	2	-4	-0.68	43	i
CC1=C([N+](=O)[O-])C(c2ccccc2)C2=C(N1)c1ccccc1C2=O (centres undefined)	20	9.9*	-2	0.73	20	+
Cc1ccccc1OCCN1CCC(Cc2ccccc2)CC1	82*	1	-3	-0.58	9	i
COc1ccc(C)cc1S(=O)(=O)N(CC(=O)NCc1ccc(Cl)cc1)Cc1ccccc1	99*	1	.	-0.79	31	i
O=C(CN1C(=O)CC(c2ccccc2)S(=O)(=O)c2ccccc21)N1CCCC1 (centres undefined)	-7	4	-1	0.57	-9	i
Cc1ccc(-n2cnc(N)c2C(=O)c2cccc([N+](=O)[O-])c2)cc1	.	.	0	-0.31	18	.
CC(=O)Nc1ccc(S(=O)(=O)NC2=C(N3CCN(c4ccc(F)cc4)CC3)C(=O)c3ccccc3C2=O)cc1	61*	2	0	1.3	18	i
O=C1/C(=C\c2cccs2)SC(=S)N1C1CCS(=O)(=O)C1 (centres undefined)	77*	2	0	0.2	11	i
O=C(NCc1cc(Br)cc(Br)c1OC(=O)c1ccccc1[N+](=O)[O-])c1ccccc1	-2	3	3	0.57	35	i
CCN(CC)CCCNC(=O)CSc1c2c(nc3cc(Cl)ccc13)CCCC2	100*	2	-1	-2.7	-25	i
COc1ccc2nc(SCC(N)=O)[nH]c2c1	-2	22	.	0.37	28	i
CCCN1CCN(CCCNC(=O)c2cc3c(=O)n(C)c4ccccc4c3n2C)CC1	15	1	-6	-0.45	20	i
CCc1nc(SCc2cccnc2)c2c(=O)n(C)c(=O)n(C)c2n1	26	4	0	-0.82	38	i
SMILES	Lmaj promast	MT stabilize HCS	b-catenin transl	Dynein transport	CHOP inh	Autophagy HCS
Cc1nc(S(=O)(=O)N(C)c2ccccc2)c(C#N)c(C)c1Cl	72*	3	.	-0.97	29	i
O=C1c2ccccc2C(=O)N1CCCCN(C(=O)c1cc([N+](=O)[O-])cc([N+](=O)[O-])c1)c1ccc(Cl)cc1	99*	2	-2	0.2	12	i
CCOc1ccccc1OCC(O)CNC (centres undefined)	-5	3	-1	0.093	72*	i
Cc1ccc(N(C(=O)CCC(=O)Nc2cc(C)on2)C(C(=O)NC2CCCC2)c2cccs2)cc1 (centres undefined)	54*	2	-1	0.27	17	i
CC(OC(=O)C1=COCCO1)C(=O)Nc1ccccc1C#N (centres undefined)	-4	1	1	-0.31	11	i
Cn1cccc1/C=C1\SC(=Nc2ccc(O)cc2)NC1=O	.	.	83*	-0.28	-93	.
CCOC(=O)c1cnc(-n2nc(C)cc2C)nc1NCc1ccccc1	90*	3	.	0.88	-80	i
Nc1nc(NCc2ccco2)nc(N2CCCCC2)c1[N+](=O)[O-]	3	2	0	-0.012	-5	i
OCCC1CN(Cc2cccn2-c2ncccn2)CCN1CCc1ccccc1 (centres undefined)	-1	2	-1	-0.48	16	i
CN1CCN(S(=O)(=O)c2cccc(C(=O)Nc3sc4c(c3-c3nc5ccccc5[nH]3)CCCC4)c2)CC1	98*	3	-1	0.22	-65	i
CC1CCN(C(=O)N[C@@H](Cc2ccccc2)C(=O)O)CC1	0	5	-6	-0.48	-7	i
CCN(CC)CCNC(=O)c1cc2cc(Br)ccc2s1	96*	2	1	-1.1	28	i
CCOc1ccc(C(=O)NC(=S)NC2CCCC2)cc1[N+](=O)[O-]	58*	3	.	-0.29	71*	i
O=C(CCc1nnc(CCCCc2ccccc2)o1)N1CCC(N2CCCC2)CC1	-5	2	0	-0.97	21	i
CNC(=S)N1CCN(c2ccc(Cl)c(Cl)c2)CC1	12	2	1	-0.17	23	i
COc1ccc([C@H]2C(C#N)=C([S-])N[C@](C)(O)[C@@H]2[n+]2ccccc2)cc1	.	.	0	-0.21	27	.
S=C1NCN(Cc2ccco2)CN1CCc1ccccc1	.	.	-2	-0.36	-4	.
COCCN1CCC(CNCc2cn[nH]c2-c2ccc(C)c(C)c2)C1 (centres undefined)	3	7	-6	1.7	-7	i
C=C(C)C1CCC2(C(=O)O)CCC3(C)C(CCC4C5(C)C(C=O)C(O)C(C)(C)C5CCC43C)C12 (centres undefined)	.	.	-1	-0.74	85*	.
CC(C)N(C(=O)CSc1nnnn1-c1ccc2c(c1)OCO2)C(C)C	24	2	0	1.2	21	i
COC(=O)CC1(c2ccc(OC)cc2)C(=O)c2ccccc2C1=O	.	.	1	-0.01	9	.
CCOc1ccc(Nc2nc(Nc3ccc(O)cc3)nc(C)c2[N+](=O)[O-])cc1	14	3	1	-0.58	80*	i
Cc1cc(C(=O)NCCCn2ccnc2)sc1-c1ccccc1	99*	3	-1	0.023	11	i
Cc1nc2cc(-c3ccc(Cl)cc3)nn2c(C)c1CCC(=O)NCc1ccco1	3	2	.	-0.32	74*	i

Screening data deposited in PubChem by several laboratories.
